According to ChEMBL document CHEMBL1125626, “Synthesis and structure-activity relationship of new cephalosporins with amino heterocycles at C-7. Dependence of the antibacterial spectrum and beta-lactamase stability on the pKa of the C-7 heterocycle” (1991):
Converted amounts (≈) assume the structure as drawn.

Tests used:
Staphylococcus aureus [1] = assay: (§1) Minimum inhibitory concentration against Staphylococcus aureus A5(inoculum, 10e5 cfu per spot); type: functional; conditions: in the assay text read “10e2 cfu per spot” for “10e5 cfu per spot”
Pseudomonas aeruginosa [2] = assay: Minimum inhibitory concentration against Pseudomonas aeruginosa A21 (inoculum, 10e5 cfu per spot); type: functional
How it was run: (§2)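 MIC in µg/mL, determined in Jewell and Permain growth medium with spot inoculation at 10^5 cfu per spot.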

Proteus mirabilis [3] = assay: Minimum inhibitory concentration against Proteus mirabilis A18 (inoculum, 10e5 cfu per spot); type: functional; how it was run: as §2
Enterobacter cloacae [4] = assay: Minimum inhibitory concentration against Enterobacter cloacae A13(inoculum, 10e2 cfu per spot)
Serratia marcescens [5] = assay: Minimum inhibitory concentration against Serratia marcescens A16 (inoculum, 10e5 cfu per spot); type: functional; how it was run: as §2
Streptococcus pyogenes = assay: Minimum inhibitory concentration against Streptococcus pyogenes (inoculum, 10e5 cfu per spot) A1; type: functional; how it was run: as §2
Staphylococcus aureus [6] = assay: Minimum inhibitory concentration against Staphylococcus aureus A6 (inoculum, 10e5 cfu per spot); type: functional; how it was run: as §2
Escherichia coli [7] = assay: Minimum inhibitory concentration against Escherichia coli A8 (inoculum, 10e5 cfu per spot); type: functional; how it was run: as §2
Klebsiella aerogenes [8] = assay: Minimum inhibitory concentration against Klebsiella aerogenes X5L (inoculum, 10e4 cfu per spot); type: functional
How it was run: (§3)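 MIC in µg/mL, determined in Jewell and Permain growth medium with spot inoculation at 10^4 cfu per spot. P99 is described as a constitutive type I lactamase producer.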

Escherichia coli [9] = assay: Minimum inhibitory concentration against Escherichia coli X4 (inoculum, 10e4 cfu per spot)
Enterobacter cloacae [10] = assay: Minimum inhibitory concentration against Enterobacter cloacae P99 (inoculum, 10e4 cfu per spot); type: functional; how it was run: as §3
Staphylococcus aureus [11] = assay: Minimum inhibitory concentration against Staphylococcus aureus A4 (inoculum, 10e5 cfu per spot); type: functional; how it was run: as §2
Klebsiella aerogenes [12] = assay: Minimum inhibitory concentration against Klebsiella aerogenes X6 (inoculum, 10e4 cfu per spot); type: functional; how it was run: as §3
Enterobacter cloacae [13] = assay: Minimum inhibitory concentration against Enterobacter cloacae A13 (inoculum, 10e5 cfu per spot); type: functional; how it was run: as §2
Escherichia coli [14] = assay: Minimum inhibitory concentration against Escherichia coli DCO (inoculum, 10e4 cfu per spot); type: functional; how it was run: as §3
Escherichia coli [15] = assay: Minimum inhibitory concentration against Escherichia coli DC2 (inoculum, 10e4 cfu per spot); type: functional; how it was run: as §3
Enterobacter cloacae [16] = assay: Minimum inhibitory concentration against Enterobacter cloacae P99 (inoculum, 10e4 cfu per spot)(type I lactamase producer); type: functional; how it was run: as §3
Proteus mirabilis [17] = assay: Minimum inhibitory concentration against Proteus mirabilis A18(inoculum, 10e5 cfu per spot); type: functional; how it was run: as §2
Escherichia coli [18] = assay: Minimum inhibitory concentration against Escherichia coli TEM X3 (inoculum, 10e4 cfu per spot)(TEM I type lactamase producer)
Klebsiella pneumoniae [19] = assay: Minimum inhibitory concentration against Klebsiella pneumoniae A24 (inoculum, 10e5 cfu per spot); type: functional; how it was run: as §2
Proteus vulgaris [20] = assay: Minimum inhibitory concentration against Proteus vulgaris Pv9 (inoculum, 10e5 cfu per spot)
Enterobacter cloacae [21] = assay: Minimum inhibitory concentration against Enterobacter cloacae A13(inoculum, 10e5 cfu per spot); type: functional; conditions: in the assay text read “10e2 cfu per spot” for “10e5 cfu per spot”
Staphylococcus aureus [22] = assay: as §1; type: functional; how it was run: as §2
Pseudomonas aeruginosa [23] = assay: Minimum inhibitory concentration against Pseudomonas aeruginosa A21(inoculum, 10e5 cfu per spot). Parentheses value indicate inoculum, 10e2 cfu per spot; type: functional
How it was run: (§4)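 MIC in µg/mL in Jewell and Permain growth medium. Each strain was spot-inoculated at 10^5 cfu per spot; the bracketed values come from a 10^2 cfu per spot inoculum.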

Staphylococcus aureus [24] = assay: Minimum inhibitory concentration against Staphylococcus aureus A4(inoculum, 10e5 cfu per spot). Parentheses value indicate inoculum, 10e2 cfu per spot; type: functional; how it was run: as §4
Proteus vulgaris [25] = assay: Minimum inhibitory concentration against Proteus vulgaris Pv9(inoculum, 10e5 cfu per spot). Parentheses value indicate inoculum, 10e2 cfu per spot
Proteus mirabilis [26] = assay: Minimum inhibitory concentration against Proteus mirabilis A18(inoculum, 10e5 cfu per spot). Parentheses value indicate inoculum, 10e2 cfu per spot; type: functional; how it was run: as §4
Staphylococcus aureus [27] = assay: Minimum inhibitory concentration against Staphylococcus aureus A6(inoculum, 10e5 cfu per spot). Parentheses value indicate inoculum, 10e2 cfu per spot; type: functional; how it was run: as §4
Klebsiella pneumoniae [28] = assay: Minimum inhibitory concentration against Klebsiella pneumoniae A24(inoculum, 10e5 cfu per spot). Parentheses value indicate inoculum, 10e2 cfu per spot; type: functional; how it was run: as §4
Serratia marcescens [29] = assay: Minimum inhibitory concentration against Serratia marcescens A16(inoculum, 10e5 cfu per spot). Parentheses value indicate inoculum, 10e2 cfu per spot; type: functional; how it was run: as §4
Enterobacter cloacae [30] = assay: Minimum inhibitory concentration against Enterobacter cloacae A13(inoculum, 10e5 cfu per spot). Parentheses value indicate inoculum, 10e2 cfu per spot; type: functional; how it was run: as §4
Escherichia coli [31] = assay: Minimum inhibitory concentration against Escherichia coli A8(inoculum, 10e5 cfu per spot). Parentheses value indicate inoculum, 10e2 cfu per spot; type: functional; how it was run: as §4

MIC (Staphylococcus aureus [1]) [µg/mL] | MIC (Pseudomonas aeruginosa [2]) [µg/mL] | MIC (Proteus mirabilis [3]) [µg/mL] | MIC (Enterobacter cloacae [4]) [µg/mL] | MIC (Serratia marcescens [5]) [µg/mL] | MIC (Streptococcus pyogenes) [µg/mL] | MIC (Staphylococcus aureus [6]) [µg/mL] | MIC (Escherichia coli [7]) [µg/mL] | MIC (Klebsiella aerogenes [8]) [µg/mL] | MIC (Escherichia coli [9]) [µg/mL] | MIC (Enterobacter cloacae [10]) [µg/mL] | MIC (Klebsiella aerogenes [12]) [µg/mL] | MIC (Escherichia coli [14]) [µg/mL] | MIC (Escherichia coli [15]) [µg/mL] | MIC (Enterobacter cloacae [16]) [µg/mL] | MIC (Escherichia coli [18]) [µg/mL] | also measured | Structure (SMILES)
8 (≈ 16.1 µM) | > 1000 | 1000 (≈ 2010 µM) | 1000 (≈ 2010 µM) | > 1000 | 200 (≈ 402 µM) | 8 (≈ 16.1 µM) | > 1000 | – | – | – | – | – | – | – | – | – | CC1=C(C(=O)OC(c2ccccc2)c2ccccc2)N2C(=O)[C@@H](Nc3nc4ccccc4o3)C2SC1 (some centres undefined)
– | > 256 | – | – | 128 (≈ 225 µM) | 1 (≈ 1.76 µM) | 2 (≈ 3.52 µM) | 2 (≈ 3.52 µM) | 128 (≈ 225 µM) | 1 (≈ 1.76 µM) | 2 (≈ 3.52 µM) | 4 (≈ 7.03 µM) | 1 (≈ 1.76 µM) | 0.06 (≈ 0.106 µM) | 256 (≈ 450 µM) | 4 (≈ 7.03 µM) | MIC (Staphylococcus aureus [11]): 16 µg/mL (≈ 28.1 µM); MIC (Enterobacter cloacae [13]): 256 µg/mL (≈ 450 µM); MIC (Proteus mirabilis [17]): 4 µg/mL (≈ 7.03 µM); MIC (Klebsiella pneumoniae [19]): 4 µg/mL (≈ 7.03 µM); MIC (Proteus vulgaris [20]): 256 µg/mL (≈ 450 µM) | CC(=O)OCC1=C(C(=O)OC(c2ccccc2)c2ccccc2)N2C(=O)[C@@H](Nc3nc4cc(C)ccc4[nH]3)C2SC1 (some centres undefined)
0.5 (≈ 0.875 µM) | > 1000 | 200 (≈ 350 µM) | – | 1000 (≈ 1750 µM) | 1 (≈ 1.75 µM) | 0.5 (≈ 0.875 µM) | 200 (≈ 350 µM) | – | – | – | – | – | – | – | – | MIC (Enterobacter cloacae [21]): 200 µg/mL (≈ 350 µM) | CC(=O)OCC1=C(C(=O)OC(c2ccccc2)c2ccccc2)N2C(=O)[C@@H](Nc3nc4ccccc4s3)C2SC1 (some centres undefined)
– | > 1000 | 1000 (≈ 1950 µM) | > 1000 | > 1000 | 40 (≈ 77.9 µM) | – | > 1000 | – | – | – | – | – | – | – | – | MIC (Staphylococcus aureus [22]): 1 µg/mL (≈ 1.95 µM) | CC1=C(C(=O)OC(c2ccccc2)c2ccccc2)N2C(=O)[C@@H](Nc3nc4ccccc4s3)C2SC1 (some centres undefined)
– | – | – | – | – | 128 (≈ 278 µM) | – | – | 2 (≈ 4.34 µM) | 1 (≈ 2.17 µM) | 1 (≈ 2.17 µM) | 2 (≈ 4.34 µM) | 1 (≈ 2.17 µM) | 0.5 (≈ 1.09 µM) | 2 (≈ 4.34 µM) | 1 (≈ 2.17 µM) | MIC (Pseudomonas aeruginosa [23]): 256 µg/mL (≈ 556 µM); MIC (Staphylococcus aureus [24]): > 256 µg/mL; MIC (Proteus vulgaris [25]): > 256 µg/mL; MIC (Proteus mirabilis [26]): > 256 µg/mL; MIC (Staphylococcus aureus [27]): > 256 µg/mL; MIC (Klebsiella pneumoniae [28]): 1 µg/mL (≈ 2.17 µM); MIC (Serratia marcescens [29]): 4 µg/mL (≈ 8.69 µM); MIC (Enterobacter cloacae [30]): 4 µg/mL (≈ 8.69 µM); MIC (Escherichia coli [31]): 2 µg/mL (≈ 4.34 µM) | CC1=C(C(=O)OC(c2ccccc2)c2ccccc2)N2C(=O)[C@@H](NC3=NC4CC4N3)C2SC1 (some centres undefined)
